Active and inactive are the calls of the source. The rule behind the calls is not given here.
Legend:
A549 [1] = experiment: Induction of mitochondrial depolarization in human A549 cells assessed as depolarized cell population at 15 uM measured after 48 hrs by JC1 dye based flow cytometry (reference value: 0.4%); type: functional
A549 [2] = experiment: Induction of apoptosis in human A549 cells assessed as late apoptotic cells at 30 uM after 48 hrs by AnnexinV-FITC/propidium iodide staining based flow cytometry analysis (reference value: 1 to 3.1 %); type: functional
HepG2 [3] = experiment: Potency index, ratio of diosgenin IC50 to test compound IC50 for cytotoxicity against human HepG2 cells assessed as reduction in cell viability; type: functional
A549 [4] = experiment: Induction of apoptosis in human A549 cells assessed as membrane blebbing at 15 to 30 uM measured after 48 hrs by phase contrast microscopic analysis; type: functional, cell-based; conditions: dose 15-30 µM
Method in brief: (§1)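 A549 seeded at 2×10^5 cells/well and allowed to settle 24 h. Then exposed 48 h to test compound (15 or 30 μM) or diosgenin (30 μM); controls received 0.1% DMSO. Cell shape examined by phase contrast microscopy.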

A549 [5] = experiment: Induction of apoptosis in human A549 cells assessed as formation of apoptotic bodies at 15 to 30 uM measured after 48 hrs by phase contrast microscopic analysis; type: functional, cell-based; conditions: dose 15-30 µM; method in brief: as §1
A549 [6] = experiment: Induction of apoptosis in human A549 cells assessed as early apoptotic cells at 15 uM after 48 hrs by AnnexinV-FITC/propidium iodide staining based flow cytometry analysis (reference value: 0.5 to 2.3 %); type: functional
A549 [7] = experiment: Cytotoxicity against human A549 cells assessed as reduction in cell viability measured after 48 hrs by MTT assay; type: functional, cell-based; conditions: A549, 48 h
Method in brief: (§2)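 Cells in DMEM with 10% FBS, penicillin/streptomycin, 37 °C, 5% CO2. Seeded at 5×10^3 per well directly into medium holding graded concentrations of sample and incubated 48 h. MTT (5 mg/mL in PBS) added for 4 h, medium replaced with DMSO, absorbance read at 492 nm. IC50 taken as the concentration giving 50% inhibition of proliferation; three replicates, means ± SD.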

MCF7 = experiment: Cytotoxicity against human MCF7 cells assessed as reduction in cell viability measured after 48 hrs by MTT assay; type: functional, cell-based; conditions: MCF7, 48 h; method in brief: as §2
A549 [8] = experiment: Induction of apoptosis in human A549 cells assessed as increase in cleaved caspase 3 expression at 7.5 to 30 uM by Western blot analysis; type: functional, cell-based; conditions: dose 7.5-30 µM
Method in brief: (§3)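 A549 treated with compound (0, 7.5, 15, 30 μM) or diosgenin (0, 15, 30 μM), lysed in RIPA and boiled 10 min. 30 μg protein run on 10% SDS-PAGE, blotted to nitrocellulose, blocked in 5% BSA. Primary antibodies used at 1:1000, HRP secondary at 1:5000 for 2 h, ECL detection. β-actin served as loading control.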

A549 [9] = experiment: Induction of apoptosis in human A549 cells assessed as increase in cleaved caspase 9 expression at 7.5 to 30 uM by Western blot analysis; type: functional, cell-based; conditions: dose 7.5-30 µM; method in brief: as §3
A549 [10] = experiment: Induction of mitochondrial depolarization in human A549 cells assessed as depolarized cell population at 30 uM measured after 48 hrs by JC1 dye based flow cytometry (reference value: 0.4%); type: functional
A549 [11] = experiment: Induction of apoptosis in human A549 cells assessed as chromatin condensation at 15 to 30 uM measured after 48 hrs by DAPI staining based fluorescence microscopic analysis; type: functional, cell-based; conditions: dose 15-30 µM
Method in brief: (§4)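 A549 plated at 2×10^5 cells/well and grown 24 h. Treated 48 h with test compound (15 or 30 μM) or diosgenin (30 μM); vehicle control 0.1% DMSO. Fixed in 4% formaldehyde 1 h at 4 °C, stained with 5 μM DAPI for 10 min at 37 °C in the dark, and viewed by fluorescence microscopy.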

A549 [12] = experiment: Induction of apoptosis in human A549 cells assessed as cell rounding at 15 to 30 uM measured after 48 hrs by phase contrast microscopic analysis; type: functional, cell-based; conditions: dose 15-30 µM; method in brief: as §1
A549 [13] = experiment: Induction of apoptosis in human A549 cells assessed as decrease in Bcl-2 expression by Western blot analysis; type: functional, cell-based; conditions: dose 7.5-30 µM; method in brief: as §3
A549 [14] = experiment: Induction of mitochondrial depolarization in human A549 cells assessed as increase in depolarized cell population measured after 48 hrs by JC1 dye based flow cytometry; type: functional; conditions: dose 15-30 µM
A549 [15] = experiment: Induction of apoptosis in human A549 cells assessed as nuclear fragmentation at 15 to 30 uM measured after 48 hrs by DAPI staining based fluorescence microscopic analysis; type: functional, cell-based; conditions: dose 15-30 µM; method in brief: as §4
A549 [16] = experiment: Induction of apoptosis in human A549 cells assessed as cell shrinkage at 15 to 30 uM measured after 48 hrs by phase contrast microscopic analysis; type: functional, cell-based; conditions: dose 15-30 µM; method in brief: as §1
GES1 = experiment: Cytotoxicity against human GES1 cells assessed as reduction in cell viability measured after 48 hrs by MTT assay; type: cell-based; conditions: GES1, 48 h; method in brief: as §2
A549 [17] = experiment: Induction of apoptosis in human A549 cells assessed as late apoptotic cells at 15 uM after 48 hrs by AnnexinV-FITC/propidium iodide staining based flow cytometry analysis (reference value: 1 to 3.1 %); type: functional
A549 [18] = experiment: Induction of apoptosis in human A549 cells assessed as increase in cleaved PARP expression at 7.5 to 30 uM by Western blot analysis; type: functional, cell-based; conditions: dose 7.5-30 µM; method in brief: as §3
A549 [19] = experiment: Potency index, ratio of diosgenin IC50 to test compound IC50 for cytotoxicity against human A549 cells assessed as reduction in cell viability; type: functional
A549 [20] = experiment: Induction of apoptosis in human A549 cells assessed as increase in Bax expression by Western blot analysis; type: functional, cell-based; conditions: dose 7.5-30 µM; method in brief: as §3
HCT-116 = experiment: Cytotoxicity against human HCT-116 cells assessed as reduction in cell viability measured after 48 hrs by MTT assay; type: functional, cell-based; conditions: HCT-116, 48 h; method in brief: as §2
A549 [21] = experiment: Induction of apoptosis in human A549 cells assessed as increase in cyto-c expression by Western blot analysis; type: functional, cell-based; conditions: dose 7.5-30 µM; method in brief: as §3
HepG2 [22] = experiment: Cytotoxicity against human HepG2 cells assessed as reduction in cell viability measured after 48 hrs by MTT assay; type: functional, cell-based; conditions: HepG2, 48 h; method in brief: as §2
A549 [23] = experiment: Induction of apoptosis in human A549 cells assessed as early apoptotic cells at 30 uM after 48 hrs by AnnexinV-FITC/propidium iodide staining based flow cytometry analysis (reference value: 0.5 to 2.3 %); type: functional

CC(=O)O[C@H]1CC[C@@]2(C)C(=CC[C@H]3[C@@H]4C[C@@H]5O[C@H](CC[C@H](C)c6nnc(-c7cccnc7)s6)[C@@H](C)[C@@H]5[C@@]4(C)CC[C@@H]32)C1
Activity (A549 [1]): 7.5% | Activity (A549 [2]): 21.3% | Ratio IC50 (HepG2 [3]): 2.9 | Activity (A549 [4]): Active | Activity (A549 [5]): Active | Activity (A549 [6]): 21% | IC50 (A549 [7]): 3.93 µM | IC50 (MCF7): > 100 µM | Activity (A549 [8]): Active | Activity (A549 [9]): Active | Activity (A549 [10]): 26% | Activity (A549 [11]): Active | Activity (A549 [12]): Active | Activity (A549 [13]): Dose-dependent effect | Activity (A549 [14]): Dose-dependent effect | Activity (A549 [15]): Active | Activity (A549 [16]): Active | IC50 (GES1): 420 µM | Activity (A549 [17]): 15.1% | Activity (A549 [18]): Active | Ratio IC50 (A549 [19]): 6.7 | Activity (A549 [20]): Dose-dependent effect | IC50 (HCT-116): 29.6 µM | Activity (A549 [21]): Dose-dependent effect | IC50 (HepG2 [22]): 11.7 µM | Activity (A549 [23]): 60%

Reference: ChEMBL document CHEMBL4715838, “Novel diosgenin derivatives containing 1,3,4-oxadiazole/thiadiazole moieties as potential antitumor agents: Design, synthesis and cytotoxic evaluation” (Eur J Med Chem, 2020)
